pKi: −log10 of the molar value. Activity calls are given as the source filed them. No cut-off for these calls is given here.
Legend:
[1] = tested on: Aphis gossypii; assay: Insecticidal activity against Aphis gossypii (cotton aphid) infested expanded cotyledon stage of summer crookneck squash seedlings assessed as mortality at 0.5 ppm applied as spray after 72 hr by dissecting binocular microscopic analysis relative to control; format: functional
How it was run: (§1)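 Four replicate plants per rate; controls were eight plants sprayed with blank-stock diluent. Plants held 72 h at about 74 °F, 40% RH, 24 h photoperiod. Live nonwinged aphids were counted on cotyledon undersides. Percent control was calculated by Abbott's correction against the solvent blank.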

[2] = tested on: Aphis gossypii; assay: Insecticidal activity against Aphis gossypii (cotton aphid) infested expanded cotyledon stage of summer crookneck squash seedlings assessed as mortality at 5 ppm applied as spray after 72 hr by dissecting binocular microscopic analysis relative to control; format: functional; how it was run: as §1
[3] = molecular target: T1, Nicotinic acetylcholine receptor alpha 5 subunit (Musca domestica, UniProt A9XFY4); assay: Displacement of [3H]imidacloprid from nicotinic acetylcholine receptor in Musca domestica (house fly) head membrane after 1 hr by liquid scintillation counting analysis
T1 sequence (A9XFY4 whole entry): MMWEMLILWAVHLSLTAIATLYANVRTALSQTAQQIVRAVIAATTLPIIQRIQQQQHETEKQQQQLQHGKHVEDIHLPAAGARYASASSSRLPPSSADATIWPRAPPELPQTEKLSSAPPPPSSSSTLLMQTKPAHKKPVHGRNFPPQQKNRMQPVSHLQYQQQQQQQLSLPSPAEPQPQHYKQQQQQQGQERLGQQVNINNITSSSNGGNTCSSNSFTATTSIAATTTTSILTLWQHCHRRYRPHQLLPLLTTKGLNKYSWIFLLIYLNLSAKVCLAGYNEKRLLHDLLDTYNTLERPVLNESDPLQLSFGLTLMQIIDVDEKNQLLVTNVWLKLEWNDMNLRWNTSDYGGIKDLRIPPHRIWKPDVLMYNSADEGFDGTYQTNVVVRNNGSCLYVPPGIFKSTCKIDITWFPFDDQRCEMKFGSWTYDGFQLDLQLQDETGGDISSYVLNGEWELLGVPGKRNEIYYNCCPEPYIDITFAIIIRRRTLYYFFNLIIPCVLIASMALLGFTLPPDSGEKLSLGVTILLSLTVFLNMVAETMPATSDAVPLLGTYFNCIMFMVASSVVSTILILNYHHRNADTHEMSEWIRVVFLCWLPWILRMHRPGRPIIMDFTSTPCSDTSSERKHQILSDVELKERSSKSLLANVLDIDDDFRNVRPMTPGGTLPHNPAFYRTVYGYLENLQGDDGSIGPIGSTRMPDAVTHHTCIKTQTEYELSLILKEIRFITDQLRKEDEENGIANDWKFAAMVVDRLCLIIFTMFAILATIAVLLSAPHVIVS
How it was run: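 Housefly heads separated from liquid-nitrogen-frozen adults, homogenized in ice-cold sucrose/EDTA/Tris-HCl/PMSF buffer. Membranes were prepared by 1000g then twice 35000g spins, resuspended in 50 mM Tris-HCl pH 7.4 and stored at -80 °C. Binding buffer was 120 mM NaCl, 50 mM Tris-HCl pH 7.4, with [3H]imidacloprid at 2 nM final and DMSO ≤0.25%. Incubation 1 h at 22 °C, then GF/C filtration. Nonspecific binding was set with 10^-4 M nicotine. Three runs in triplicate.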

[4] = tested on: Aphis gossypii; assay: Insecticidal activity against Aphis gossypii (cotton aphid) infested expanded cotyledon stage of summer crookneck squash seedlings assessed as mortality at 50 ppm applied as spray after 72 hr by dissecting binocular microscopic analysis relative to control; format: functional; how it was run: as §1
[5] = tested on: Bemisia tabaci; assay: Insecticidal activity against Bemisia tabaci (sweet potato whitefly); format: functional, organism-based
[6] = tested on: Aphis gossypii; assay: Insecticidal activity against Aphis gossypii (cotton aphid) infested expanded cotyledon stage of summer crookneck squash seedlings assessed as mortality at 0.78 ppm applied as spray after 72 hr by dissecting binocular microscopic analysis relative to control; format: functional; how it was run: as §1
[7] = tested on: Nephotettix cincticeps; assay: Insecticidal activity against Nephotettix cincticeps (green rice leafhopper); format: functional, organism-based
[8] = tested on: Nilaparvata lugens; assay: Insecticidal activity against Nilaparvata lugens (brown plant hopper); format: functional, organism-based

| SMILES | mortality at 0.5 ppm [1] | mortality at 5 ppm [2] | pKi [3] | mortality at 50 ppm [4] | Activity [5] | mortality at 0.78 ppm [6] | Activity [7] | Activity [8] |
| --- | --- | --- | --- | --- | --- | --- | --- | --- |
| O=C1/C(=N\S(=O)(=O)C(F)(F)F)NCCN1Cc1ccc(Cl)nc1 | < 50% | 90% | 6.23 | 90% | – | – | – | – |
| NC(=S)N/N=C1/NCCN(Cc2ccc(Cl)nc2)C1=O | – | < 50% | 5.41 | < 50% | – | – | – | – |
| CN1CCN(CC2CCOC2)/C(=N\C#N)C1=O (stereo not drawn) | – | < 50% | 6.29 | < 50% | – | – | – | – |
| O=C1NCCN(Cc2ccc(Cl)nc2)C1=O | 50% | 90% | 6.40 | 90% | – | – | – | – |
| N#C/N=C1\NCCN1Cc1ccc(Cl)nc1 | – | 90% | 7.77 | 90% | – | – | – | – |
| CN(C)C(=O)/C(=N\C#N)N(C)Cc1ccc(Cl)nc1 | – | < 50% | 5.42 | 50% | – | – | – | – |
| O=C1C(=S)NCCN1Cc1ccc(Cl)nc1 | 50% | 50% | 5.75 | 90% | – | – | – | – |
| CN1CCN=C(N(C#N)Cc2ccc(Cl)nc2)C1=O | – | < 50% | – | < 50% | – | – | – | – |
| O=C1/C(=N\O)NCCN1Cc1ccc(Cl)nc1 | < 50% | 50% | – | 70% | – | – | – | – |
| CN1CCN(Cc2ccc(Cl)nc2)/C(=N/C#N)C1=O | – | – | 8.22 | 90% | Active | 90% | Active | Active |
| CN1C/C(=N\C#N)N(Cc2ccc(Cl)nc2)CC1=O | – | < 50% | – | 70% | – | – | – | – |
| N#C/N=C1/NCCN(Cc2ccc(Cl)nc2)C1=O | < 50% | 50% | 6.36 | 90% | – | – | – | – |
| CN1CCN(Cc2cnc(Cl)s2)/C(=N\C#N)C1=O | – | – | 8.40 | 90% | – | 70% | – | – |
| CO/N=C1/NCCN(Cc2ccc(Cl)nc2)C1=O | 50% | 70% | 5.82 | 90% | – | – | – | – |

Source: ChEMBL document CHEMBL3046309, “Dihydropiperazine neonicotinoid compounds. Synthesis and insecticidal activity” (J Agric Food Chem, 2003)
